Measured values from ChEMBL document CHEMBL1129580, “Endogenous natriuretic factors. 5. Synthesis and biological activity of a natriuretic metabolite of diltiazem and its derivatives” (1996).

Experiments:
Rattus norvegicus [1] = experiment: Natriuretic effect was evaluated in the conscious female rat by natriuretic assay involving metabolic caging at dose 10 mg/kg; format: functional
Method in brief: (§1)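 Rats housed singly in metabolic cages 1-2 days beforehand and acclimated to oral gavage with 3 mL/kg tap water; food and water withdrawn 2 h pre-test. Oral saline volume load, 25 mL/kg, then compound by gavage as 1% CMC suspension (1 mL/kg); 1% CMC vehicle control. Six rats per group. 5 h urine collected; volume, Na+, K+ measured. Outliers >2 SD removed; ANOVA, Scheffe F test.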

Rattus norvegicus [2] = experiment: Kaliuretic effect was evaluated in the conscious female rat by natriuretic assay involving metabolic caging at dose 10 mg/kg; format: functional; method in brief: as §1
Rattus norvegicus [3] = experiment: Kaliuretic effect was evaluated in the conscious female rat by natriuretic assay involving metabolic caging at dose 30 mg/kg; format: functional; method in brief: as §1
Rattus norvegicus [4] = experiment: Kaliuretic effect was evaluated in the conscious female rat by natriuretic assay involving metabolic caging at dose 50 mg/kg; format: functional; method in brief: as §1
Rattus norvegicus [5] = experiment: Diuretic effect was evaluated in the conscious female rat by natriuretic assay involving metabolic caging at dose 10 mg/kg; format: functional, Urine; method in brief: as §1
Rattus norvegicus [6] = experiment: Natriuretic effect was evaluated in the conscious female rat by natriuretic assay involving metabolic caging at dose 30 mg/kg; format: functional; method in brief: as §1
Rattus norvegicus [7] = experiment: Natriuretic effect was evaluated in the conscious female rat by natriuretic assay involving metabolic caging at dose 50 mg/kg; format: functional; method in brief: as §1
Rattus norvegicus [8] = experiment: Diuretic effect was evaluated in the conscious female rat by natriuretic assay involving metabolic caging at dose 30 mg/kg; format: functional, Urine; method in brief: as §1
Rattus norvegicus [9] = experiment: Diuretic effect was evaluated in the conscious female rat by natriuretic assay involving metabolic caging at dose 50 mg/kg; format: functional, Urine; method in brief: as §1
Rattus norvegicus [10] = experiment: Natriuretic effect was evaluated in the conscious female rat by natriuretic assay involving metabolic caging at dose 20 mg/kg; format: functional; method in brief: as §1
Rattus norvegicus [11] = experiment: Diuretic effect was evaluated in the conscious female rat by natriuretic assay involving metabolic caging at dose 20 mg/kg; format: functional, Urine; method in brief: as §1
Rattus norvegicus [12] = experiment: Kaliuretic effect was evaluated in the conscious female rat by natriuretic assay involving metabolic caging at dose 20 mg/kg; format: functional; method in brief: as §1
Rattus norvegicus [13] = experiment: Kaliuretic effect was evaluated in the conscious female rat by natriuretic assay involving metabolic caging at dose 5 mg/kg; format: functional; method in brief: as §1
Rattus norvegicus [14] = experiment: Natriuretic effect was evaluated in the conscious female rat by natriuretic assay involving metabolic caging at dose 5 mg/kg; format: functional; method in brief: as §1
Rattus norvegicus [15] = experiment: Diuretic effect was evaluated in the conscious female rat by natriuretic assay involving metabolic caging at dose 5 mg/kg; format: functional, Urine; method in brief: as §1

| SMILES | Natriuretic activity (Rattus norvegicus [1]) | Kaliuretic activity (Rattus norvegicus [2]) | Kaliuretic activity (Rattus norvegicus [3]) | Kaliuretic activity (Rattus norvegicus [4]) | Diuretic activity (Rattus norvegicus [5]) | Natriuretic activity (Rattus norvegicus [6]) | Natriuretic activity (Rattus norvegicus [7]) | Diuretic activity (Rattus norvegicus [8]) | Diuretic activity (Rattus norvegicus [9]) | Natriuretic activity (Rattus norvegicus [10]) | Diuretic activity (Rattus norvegicus [11]) | Kaliuretic activity (Rattus norvegicus [12]) | Kaliuretic activity (Rattus norvegicus [13]) | Natriuretic activity (Rattus norvegicus [14]) | Diuretic activity (Rattus norvegicus [15]) |
| --- | --- | --- | --- | --- | --- | --- | --- | --- | --- | --- | --- | --- | --- | --- | --- |
| COc1ccc([C@@H]2Sc3ccccc3N(CCO)C[C@@H]2O)cc1 | <2 µM/g | <1 µM/g | <0.9 µM/g | 0.97 µM/g | 1.7 mL/g | <1.6 µM/g | <1.65 µM/g | 1.75 mL/g | 1.6 mL/g |  |  |  |  |  |  |
| COc1ccc([C@@H]2Sc3ccccc3N(CC(=O)O)C(=O)[C@@H]2OC(C)=O)cc1 | <2 µM/g | <0.9 µM/g | 1.2 µM/g | 1.25 µM/g | 1.92 mL/g | <2.1 µM/g | 1.7 µM/g | 2.25 mL/g | 2.1 mL/g | <1.55 µM/g | 1.75 mL/g | <1.08 µM/g |  |  |  |
| COc1ccc([C@@H]2Sc3ccccc3N(CCO)C(=O)[C@@H]2O)cc1 | <2.5 µM/g | 1.1 µM/g |  | <0.8 µM/g | 2.1 mL/g |  | <0.9 µM/g |  | 1.6 mL/g | <1.9 µM/g | 1.8 mL/g | <1.05 µM/g | 1 µM/g | <1.6 µM/g | 1.7 mL/g |
| COc1ccc([C@@H]2Sc3ccccc3N(CC(=O)O)C(=O)[C@@H]2O)cc1 | <2 µM/g | 1.1 µM/g | 1.07 µM/g | 1.23 µM/g | 2 mL/g | <2.1 µM/g | <1.95 µM/g | 2.1 mL/g | 1.85 mL/g | <1.6 µM/g | 1.7 mL/g | 1.15 µM/g |  |  |  |
| CCOC(=O)CN1C(=O)[C@H](O)[C@H](c2ccc(OC)cc2)Sc2ccccc21 | <2 µM/g | <1.1 µM/g | <0.75 µM/g | 1 µM/g | 1.7 mL/g | <1.6 µM/g | <1.25 µM/g | 1.5 mL/g | 1.3 mL/g |  |  |  |  |  |  |
| COc1ccc([C@@H]2Sc3ccccc3N(CCO)C(=O)[C@@H]2OC(C)=O)cc1 | <1.25 µM/g | 0.7 µM/g |  |  | 1.3 mL/g |  |  |  |  | <1.35 µM/g | 1.28 mL/g | <0.67 µM/g |  |  |  |
| COc1ccc([C@@H]2Sc3ccccc3N(CCOC(C)=O)C(=O)[C@@H]2OC(C)=O)cc1 | <1.35 µM/g | <0.95 µM/g |  | <0.7 µM/g | 1.3 mL/g |  | <1.55 µM/g |  | 1.3 mL/g |  |  |  |  |  |  |
| COc1ccc([C@@H]2Sc3ccccc3N(CCN(C)C)C(=O)[C@@H]2OC(C)=O)cc1 [DILTIAZEM] | <1.4 µM/g | <0.8 µM/g |  |  | 1.6 mL/g |  |  |  |  | <1.6 µM/g | 1.8 mL/g | 0.7 µM/g |  |  |  |
| NS(=O)(=O)c1cc(C(=O)O)c(NCc2ccco2)cc1Cl [FUROSEMIDE] |  |  | <1.6 µM/g |  |  | <2.5 µM/g |  | 2.6 mL/g |  | <1.1 µM/g | 1.3 mL/g | <1.1 µM/g |  |  |  |
